Fewer inactive variants are shown than the library holds.
B1: tRNA (parent)
chain: GUUCCGUUGGCGUAAUGGUAACGCGUCUCCCUCCUAAGGAGAAGACUGCGGGUUCGAGUCCCGUACGGAACG

Variants of: B1
Assay: yeast fitness relative to wild type (ratio to wild type); higher = fitter; tRNA-Arg(CCU), competitive growth, 37 C, YPD
Method in brief: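 Changes in genotype frequencies gave Darwinian fitness relative to wild type. Frequencies were read by 100-nucleotide paired-end sequencing of gene amplicons before and after pooled Saccharomyces cerevisiae strains, carrying tRNA-Arg(CCU) gene variants at the native locus, were competed in YPD at 37°C for 24 hours in six replicates. A genotype was kept only with ≥ 100 starting reads, and estimates < 0.5 were set to 0.5.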

Variant	yeast fitness
GUUCCGUUGGCGUAAUGGUAACGCGUCUCCCUCCUAAGGAGAAGACAGCGGGUUCGAGUCCCGUACGGCACG [U47A A69C]	0.82
GUUCCGUUGGCGUAAUGGUAACGCGUCUCCCUCCUAAGGAGAAGACAGUGGGUUCGAGUCCCGUCCGGAACG [U47A C49U A65C]	0.702
GUUCCGUUGGCGUAAUGGUAACGCGUCUCCCUCCUAAGGAGAAGACUCCGGGUUCGAGUCCAGUACGGAACG [G48C C62A]	0.771
GUUCCGUUGGCGUAAUGGUAACGCGUCUCCCUCCUAAGGAGAAGACUACGGCUUCGAGUCCCGUACCGAACG [G48A G52C G67C]	≤ 0.5
GUUCCGUUGGCGUAAUGGUAACGCGUCUCCCUCCUAAGGAGAAGACCGCGGGUUCGAGUCCCGUACGGAGCG [U47C A70G]	1.03
GUUCCGUUGGCGUAAUGGUAACGCGUCUCCCUCCUAAGGAGAAGAUUGCGGGUUCGAGCCCCGUACGGAACG [C46U U59C]	1.03
GUUCCGUUGGCGUAAUGGUAACGCGUCUCCCUCCUAAGGAGAAGAUUGCGGGUUCGAGGCCCGUACGGAACG [C46U U59G]	0.962
GUUCCGUUGGCGUAAUGGUAACGCGUCUCCCUCCUAAGGAGAAGACUCCGGGUUCGAGUCCCGUACGGAGCG [G48C A70G]	0.901
GUUCCGUUGGCGUAAUGGUAACGCGUCUCCCUCCUAAGGAGAAGACUCCGGGUUCGAGUCCCGUACGGACCG [G48C A70C]	0.784
GUUCCGUUGGCGUAAUGGUAACGCGUCUCCCUCCUAAGGAGAAGACUACGGGUGCGAGUCCCGUACGGAACG [G48A U54G]	0.686
GUUCCGUUGGCGUAAUGGUAACGCGUCUCCCUCCUAAGGAGAAGACUCCGCGUUCGAGUCCCGUACGGAACG [G48C G51C]	0.591
GUUCCGUUGGCGUAAUGGUAACGCGUCUCCCUCCUAAGGAGAAGACAGCGAGUUCGAGUCCCGUACGGGACG [U47A G51A A69G]	≤ 0.5
GUUCCGUUGGCGUAAUGGUAACGCGUCUCCCUCCUAAGGAGAAGACUAUGGGUUCGAGUCCUGUACGGUACG [G48A C49U C62U A69U]	0.553
GUUCCGUUGGCGUAAUGGUAACGCGUCUCCCUCCUAAGGAGAAGACCGCAGGUUCGAGUCCCGUACGCAACG [U47C G50A G68C]	0.539
GUUCCGUUGGCGUAAUGGUAACGCGUCUCCCUCCUAAGGAGAAGACUACGGGUUCUAAUCCCGUACGGAACG [G48A G56U G58A]	≤ 0.5
GUUCCGUUGGCGUAAUGGUAACGCGUCUCCCUCCUAAGGAGAAGACAACGGGUUCGAGUCCCGUACGGAACG [U47A G48A]	0.867
GUUCCGUUGGCGUAAUGGUAACGCGUCUCCCUCCUAAGGAGAAGACUACGGGUUUGAGUCCCGUACGGAACG [G48A C55U]	0.661
GUUCCGUUGGCGUAAUGGUAACGCGUCUCCCUCCUAAGGAGAAGACAGCGGGUUCGAGUCCGGUACGGAACG [U47A C62G]	0.856
GUUCCGUUGGCGUAAUGGUAACGCGUCUCCCUCCUAAGGAGAAGACAGCGGGCUCGAGUCCCGUACGGAACG [U47A U53C]	0.7
GUUCCGUUGGCGUAAUGGUAACGCGUCUCCCUCCUAAGGAGAAGACCGCGGGCUCGAGUCCCGUACGGAACG [U47C U53C]	0.795
GUUCCGUUGGCGUAAUGGUAACGCGUCUCCCUCCUAAGGAGAAGACCGUGGGUUCGAGUCCCGUACGCAACG [U47C C49U G68C]	0.582
GUUCCGUUGGCGUAAUGGUAACGCGUCUCCCUCCUAAGGAGAAGACAGCGGGUUCGAGUCCCGUACGCAACG [U47A G68C]	0.606
GUUCCGUUGGCGUAAUGGUAACGCGUCUCCCUCCUAAGGAGAAGACGGAGGGUUCGAGUCCCGUACGGUACG [U47G C49A A69U]	0.573
GUUCCGUUGGCGUAAUGGUAACGCGUCUCCCUCCUAAGGAGAAGACCGCGGGUUCGAUUCCCGUUCGGAACG [U47C G58U A65U]	0.511
GUUCCGUUGGCGUAAUGGUAACGCGUCUCCCUCCUAAGGAGAAGACUCCGGCUUCGCAUCCCGUAUGGAACG [G48C G52C A57C G58A C66U]	≤ 0.5

Variant	yeast fitness
GUUCCGUUGGCGUAAUGGUAACGCGUCUCCCUCCUAAGGAGAAGACCGCGGGUUCGAGUCCCGUGCGGAACG [U47C A65G]	0.92
GUUCCGUUGGCGUAAUGGUAACGCGUCUCCCUCCUAAGGAGAAGACCGCGGGUUCGCGUCCCGUACGGAACG [U47C A57C]	0.524
GUUCCGUUGGCGUAAUGGUAACGCGUCUCCCUCCUAAGGAGAAGACUACGGGUUCGAGUCCGGUAAGGAACG [G48A C62G C66A]	≤ 0.5
GUUCCGUUGGCGUAAUGGUAACGCGUCUCCCUCCUAAGGAGAAGACUACGGGUUCGAGUCCCGUACGAAACG [G48A G68A]	0.998
GUUCCGUUGGCGUAAUGGUAACGCGUCUCCCUCCUAAGGAGAAGAUUGCGGGAUCGAGUCCCGUACGGAACG [C46U U53A]	0.704
GUUCCGUUGGCGUAAUGGUAACGCGUCUCCCUCCUAAGGAGAAGACUACGGGUUCGAGUCCCGUUCGGAACG [G48A A65U]	1.02
GUUCCGUUGGCGUAAUGGUAACGCGUCUCCCUCCUAAGGAGAAGACUACGGGGUCGAGUCCCGUACGGAACG [G48A U53G]	0.599
GUUCCGUUGGCGUAAUGGUAACGCGUCUCCCUCCUAAGGAGAAGACUACGGGUUCGAGUCGUGUACGGAACG [G48A C61G C62U]	≤ 0.5
GUUCCGUUGGCGUAAUGGUAACGCGUCUCCCUCCUAAGGAGAAGACUAGGGGUUCGAGUCCCGUACGGAACG [G48A C49G]	1.05
GUUCCGUUGGCGUAAUGGUAACGCGUCUCCCUCCUAAGGAGAAGACAGCGGGUUCGGGUCCCGUACGGAACG [U47A A57G]	0.923
GUUCCGUUGGCGUAAUGGUAACGCGUCUCCCUCCUAAGGAGAAGACAGCGGGUUCGAGUCCCGUGCGGAACG [U47A A65G]	0.937
GUUCCGUUGGCGUAAUGGUAACGCGUCUCCCUCCUAAGGAGAAGACUACGGAUUCGAGUCCCGUACGGAACG [G48A G52A]	0.976
GUUCCGUUGGCGUAAUGGUAACGCGUCUCCCUCCUAAGGAGAAGACAGCAGGUUCGAGUCCCGUACGGAACG [U47A G50A]	0.831
GUUCCGUUGGCGUAAUGGUAACGCGUCUCCCUCCUAAGGAGAAGACCGCGGGUUCGAGUCCCGUAAGGAACG [U47C C66A]	0.775
GUUCCGUUGGCGUAAUGGUAACGCGUCUCCCUCCUAAGGAGAAGAUUGCGGGUUCGAGUCCCGUACGUAACG [C46U G68U]	0.857
GUUCCGUUGGCGUAAUGGUAACGCGUCUCCCUCCUAAGGAGAAGAUUGCGGGUUCGAGUCCCGUACGAAACG [C46U G68A]	0.9
GUUCCGUUGGCGUAAUGGUAACGCGUCUCCCUCCUAAGGAGAAGACUACGCGUUCGAGUCGCGUACGGAACG [G48A G51C C61G]	1.02
GUUCCGUUGGCGUAAUGGUAACGCGUCUCCCUCCUAAGGAGAAGACCGCGGAUUCGAGUCCCGUACGGAACG [U47C G52A]	0.724
GUUCCGUUGGCGUAAUGGUAACGCGUCUCCCUCCUAAGGAGAAGACCGCGGGUUCGAGUCCGGUCCGGAACG [U47C C62G A65C]	≤ 0.5
GUUCCGUUGGCGUAAUGGUAACGCGUCUCCCUCCUAAGGAGAAGACUACGGGUUCGAGUGCCGUUCGGAACG [G48A C60G A65U]	≤ 0.5
GUUCCGUUGGCGUAAUGGUAACGCGUCUCCCUCCUAAGGAGAAGACCGCGGGUUCGAGUGCCGUACGGAACG [U47C C60G]	0.651
GUUCCGUUGGCGUAAUGGUAACGCGUCUCCCUCCUAAGGAGAAGACCGCGGGUUCGAGUUCCGUACGGAACG [U47C C60U]	0.722
GUUCCGUUGGCGUAAUGGUAACGCGUCUCCCUCCUAAGGAGAAGACUAAGGGUUCGAGUCCCGUACUGAACG [G48A C49A G67U]	0.572
GUUCCGUUGGCGUAAUGGUAACGCGUCUCCCUCCUAAGGAGAAGAUUGCGGGUCCGAGUCCCGUACGGAACG [C46U U54C]	0.717
GUUCCGUUGGCGUAAUGGUAACGCGUCUCCCUCCUAAGGAGAAGACUACGGGUUCGAGUCCCGUACGGUACG [G48A A69U]	0.961

Variant	yeast fitness
GUUCCGUUGGCGUAAUGGUAACGCGUCUCCCUCCUAAGGAGAAGACUAUGGGUUCGAGUCCCCUACGGAACG [G48A C49U G63C]	0.633
GUUCCGUUGGCGUAAUGGUAACGCGUCUCCCUCCUAAGGAGAAGACGGCGGGUUCGAGUCCCGUACGCAACG [U47G G68C]	0.563
GUUCCGUUGGCGUAAUGGUAACGCGUCUCCCUCCUAAGGAGAAGACAACGGGUUCGAGUCCCGUACGGAUCG [U47A G48A A70U]	0.748
GUUCCGUUGGCGUAAUGGUAACGCGUCUCCCUCCUAAGGAGAAGACAGUGGGUUCGAGUCCCGUACGGAACG [U47A C49U]	0.913
GUUCCGUUGGCGUAAUGGUAACGCGUCUCCCUCCUAAGGAGAAGACAGGGGGUUCGAGUCCCGUACGGAACG [U47A C49G]	0.767
GUUCCGUUGGCGUAAUGGUAACGCGUCUCCCUCCUAAGGAGAAGACUACGGGUUCGAGUCCGGUACGGAACG [G48A C62G]	0.951
GUUCCGUUGGCGUAAUGGUAACGCGUCUCCCUCCUAAGGAGAAGACUAGGGGUUCGAGUGCCGUACGGAACG [G48A C49G C60G]	0.576
GUUCCGUUGGCGUAAUGGUAACGCGUCUCCCUCCUAAGGAGAAGACCGCGGGUUCGAGUCCCGUCGGGAACG [U47C A65C C66G]	≤ 0.5
GUUCCGUUGGCGUAAUGGUAACGCGUCUCCCUCCUAAGGAGAAGACUCCGGGUUCGAGUCUCGUACGGAACG [G48C C61U]	0.733
GUUCCGUUGGCGUAAUGGUAACGCGUCUCCCUCCUAAGGAGAAGACUACGGGUUCGCGUCCCGUACGGAACG [G48A A57C]	0.643
GUUCCGUUGGCGUAAUGGUAACGCGUCUCCCUCCUAAGGAGAAGACUCUGGGUUUGAGUCCCGUACGGAACG [G48C C49U C55U]	0.663
GUUCCGUUGGCGUAAUGGUAACGCGUCUCCCUCCUAAGGAGAAGACUACGGGUUUGAGUCCCGUACGGAGCG [G48A C55U A70G]	≤ 0.5
GUUCCGUUGGCGUAAUGGUAACGCGUCUCCCUCCUAAGGAGAAGACUCCGGGUUCGUGUCCCGUACGGAACG [G48C A57U]	0.622
GUUCCGUUGGCGUAAUGGUAACGCGUCUCCCUCCUAAGGAGAAGACUCCGGGUUCGGGUCCCGUACGGAACG [G48C A57G]	0.705
GUUCCGUUGGCGUAAUGGUAACGCGUCUCCCUCCUAAGGAGAAGACCACGGGUUCGAGUCCCGUACGGAACG [U47C G48A]	0.96
GUUCCGUUGGCGUAAUGGUAACGCGUCUCCCUCCUAAGGAGAAGACGGCGGGUACGAAUCCCGUACGGAACG [U47G U54A G58A]	≤ 0.5
GUUCCGUUGGCGUAAUGGUAACGCGUCUCCCUCCUAAGGAGAAGACCGCGGGUUCGAGCCCCGUACGGAACG [U47C U59C]	0.926
GUUCCGUUGGCGUAAUGGUAACGCGUCUCCCUCCUAAGGAGAAGACUCUGGGUUCGAGUCCCGUACGGAACG [G48C C49U]	0.787
GUUCCGUUGGCGUAAUGGUAACGCGUCUCCCUCCUAAGGAGAAGACUACGGGUUCGAGUCUCGUCCGGAACG [G48A C61U A65C]	≤ 0.5
GUUCCGUUGGCGUAAUGGUAACGCGUCUCCCUCCUAAGGAGAAGAUUGCGGGUUCGAGUCCCGUACCGAACG [C46U G67C]	1.02
GUUCCGUUGGCGUAAUGGUAACGCGUCUCCCUCCUAAGGAGAAGACUCAGGGAUCAACUCCCGUACGCAACG [G48C C49A U53A G56A G58C G68C]	≤ 0.5
GUUCCGUUGGCGUAAUGGUAACGCGUCUCCCUCCUAAGGAGAAGACCGCGGGUUCGAGUCGCGUCCGGAACG [U47C C61G A65C]	≤ 0.5
GUUCCGUUGGCGUAAUGGUAACGCGUCUCCCUCCUAAGGAGAAGACCGCGGGUUCGACUCCCGUACGGAACG [U47C G58C]	0.971
GUUCCGUUGGCGUAAUGGUAACGCGUCUCCCUCCUAAGGAGAAGACCGCGGGUUCGAGUGCCGUACGGCACG [U47C C60G A69C]	≤ 0.5
GUUCCGUUGGCGUAAUGGUAACGCGUCUCCCUCCUAAGGAGAAGAUUGCGGGUUCGAAUCCUGUACGGAACG [C46U G58A C62U]	0.665

From the RNAGym collection of RNA variant scans (doi:10.1126/science.aae0568)
